ChEMBL document CHEMBL2046324, “Synthesis and biological evaluation of 1-arylsulfonyl-5-(N-hydroxyacrylamide)indoles as potent histone deacetylase inhibitors with antitumor activity in vivo” (J Med Chem, 2012)

Legend:
cells = type: functional, Hep 3B2; settings: Homo sapiens, Hep3B, 48 h
Histone deacetylase = experiment: Inhibition of HDAC in human HeLa cell nuclear extract after 30 mins by fluorescence microplate reader; type: protein assay
MDA-MB-231 = experiment: cells; type: functional; settings: Homo sapiens, MDA-MB-231, 48 h
Histone deacetylase 2 = Histone deacetylase 2 (Homo sapiens, UniProt Q92769); experiment: Inhibition of human recombinant HDAC2 after 30 mins by fluorometric assay
Chain of Histone deacetylase 2 (Q92769 whole entry): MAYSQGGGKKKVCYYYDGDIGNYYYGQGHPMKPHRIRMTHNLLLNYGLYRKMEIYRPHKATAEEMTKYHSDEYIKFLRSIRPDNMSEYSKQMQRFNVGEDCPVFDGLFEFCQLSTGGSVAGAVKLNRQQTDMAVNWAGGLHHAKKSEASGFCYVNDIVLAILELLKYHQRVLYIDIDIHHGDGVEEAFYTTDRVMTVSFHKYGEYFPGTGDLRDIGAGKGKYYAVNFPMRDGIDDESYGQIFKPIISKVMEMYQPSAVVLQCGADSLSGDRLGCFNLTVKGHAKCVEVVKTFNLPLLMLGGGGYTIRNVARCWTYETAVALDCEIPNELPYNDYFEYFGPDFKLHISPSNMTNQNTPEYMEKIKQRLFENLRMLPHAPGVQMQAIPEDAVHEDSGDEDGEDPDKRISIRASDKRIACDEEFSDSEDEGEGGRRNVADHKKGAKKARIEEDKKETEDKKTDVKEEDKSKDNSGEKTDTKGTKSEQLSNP

A549 = experiment: Growth inhibition of human A549 cells after 48 hrs by SRB assay; type: functional; settings: Homo sapiens, A549, 48 h
In short: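 A549 cells were grown in RPMI 1640 with 10% FBS and 2 mM glutamine at 37 °C in 5% CO₂, then seeded in medium with 5% FBS. A 24 h TCA-fixed plate gave T₀. Cells were exposed to compound or DMSO for 48 h, fixed with 10% TCA and stained with 0.4% SRB; bound dye was solubilized in 10 mM Tris and read at 515 nm. GI₅₀ was the concentration halving net protein increase. At least three independent experiments.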

PC-3 = experiment: cells; type: functional; settings: Homo sapiens, PC-3, 48 h
[1] = target: T1, Protein deacetylase HDAC6 (Homo sapiens, UniProt Q9UBN7); experiment: Inhibition of human recombinant HDAC6 after 30 mins by fluorometric assay
T1 sequence (Q9UBN7 whole entry): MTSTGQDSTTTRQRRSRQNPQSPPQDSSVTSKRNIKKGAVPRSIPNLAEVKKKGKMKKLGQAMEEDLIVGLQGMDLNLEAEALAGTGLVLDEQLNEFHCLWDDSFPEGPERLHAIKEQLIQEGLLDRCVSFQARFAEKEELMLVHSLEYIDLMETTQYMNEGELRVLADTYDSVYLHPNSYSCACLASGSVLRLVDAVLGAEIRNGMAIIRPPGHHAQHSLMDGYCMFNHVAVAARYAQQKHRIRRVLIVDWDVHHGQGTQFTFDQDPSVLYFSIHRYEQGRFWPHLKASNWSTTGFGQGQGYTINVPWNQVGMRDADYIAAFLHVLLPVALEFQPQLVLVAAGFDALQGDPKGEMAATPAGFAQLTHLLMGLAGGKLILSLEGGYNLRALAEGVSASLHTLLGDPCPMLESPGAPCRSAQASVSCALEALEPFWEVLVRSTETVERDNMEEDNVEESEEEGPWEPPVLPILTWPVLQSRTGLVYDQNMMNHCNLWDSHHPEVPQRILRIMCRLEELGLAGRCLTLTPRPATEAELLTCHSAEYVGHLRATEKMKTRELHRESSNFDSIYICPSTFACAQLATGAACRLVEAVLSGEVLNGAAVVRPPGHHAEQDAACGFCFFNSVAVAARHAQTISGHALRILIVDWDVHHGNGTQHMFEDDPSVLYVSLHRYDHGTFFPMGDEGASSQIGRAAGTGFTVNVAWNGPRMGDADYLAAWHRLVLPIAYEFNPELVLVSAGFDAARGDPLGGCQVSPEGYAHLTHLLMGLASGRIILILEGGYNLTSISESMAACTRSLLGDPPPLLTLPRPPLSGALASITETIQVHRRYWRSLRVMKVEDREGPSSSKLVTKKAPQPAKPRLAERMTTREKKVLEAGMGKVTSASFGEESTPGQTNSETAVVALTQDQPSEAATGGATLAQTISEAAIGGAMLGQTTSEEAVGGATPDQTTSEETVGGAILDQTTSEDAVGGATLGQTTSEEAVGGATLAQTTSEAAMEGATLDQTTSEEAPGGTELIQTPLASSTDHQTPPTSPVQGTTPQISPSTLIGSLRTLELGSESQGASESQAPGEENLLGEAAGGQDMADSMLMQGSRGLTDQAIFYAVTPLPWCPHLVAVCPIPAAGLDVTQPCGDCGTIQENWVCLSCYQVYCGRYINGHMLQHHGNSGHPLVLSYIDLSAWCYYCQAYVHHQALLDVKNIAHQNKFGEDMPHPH

Histone deacetylase 1 = Histone deacetylase 1 (Homo sapiens, UniProt Q13547); experiment: Inhibition of human recombinant HDAC1 after 30 mins by fluorometric assay
Chain of Histone deacetylase 1 (Q13547 whole entry): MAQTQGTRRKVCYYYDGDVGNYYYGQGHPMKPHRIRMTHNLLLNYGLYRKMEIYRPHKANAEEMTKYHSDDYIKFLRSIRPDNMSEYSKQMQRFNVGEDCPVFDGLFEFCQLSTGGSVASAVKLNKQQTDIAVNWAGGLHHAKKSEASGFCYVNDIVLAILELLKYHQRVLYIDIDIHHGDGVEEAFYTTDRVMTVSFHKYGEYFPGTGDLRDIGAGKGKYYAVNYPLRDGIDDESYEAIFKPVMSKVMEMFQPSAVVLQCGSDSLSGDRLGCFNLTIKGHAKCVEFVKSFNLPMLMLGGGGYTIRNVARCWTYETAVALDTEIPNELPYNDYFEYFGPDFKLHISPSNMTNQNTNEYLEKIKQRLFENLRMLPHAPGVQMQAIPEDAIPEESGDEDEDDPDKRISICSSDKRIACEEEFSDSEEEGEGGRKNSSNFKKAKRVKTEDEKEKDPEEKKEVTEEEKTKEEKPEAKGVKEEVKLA

Row | IC50 (Histone deacetylase) | GI50 (MDA-MB-231) | IC50 (Histone deacetylase 2) | GI50 (A549) | GI50 (PC-3) | IC50 [1] | IC50 (Histone deacetylase 1) | SMILES | GI50 (cells)
1 | 32.1 nM | 1180 nM | 381 nM | 2370 nM | 1230 nM | 40.4 nM | 71.2 nM | O=C(/C=C/c1ccc2c(ccn2Cc2ccccc2)c1)NO | 860 nM
2 | 9.7 nM | 370 nM | 2.3 nM | 560 nM | 930 nM | 45.4 nM | 18.1 nM | COc1ccc(S(=O)(=O)n2ccc3cc(/C=C/C(=O)NO)ccc32)cc1OC | 360 nM
3 | 12.6 nM | 750 nM | 189 nM | 1210 nM | 850 nM | 18.3 nM | 69.9 nM | O=C(/C=C/c1ccc2c(ccn2S(=O)(=O)c2ccc([N+](=O)[O-])cc2)c1)NO | 560 nM
